For 34 compounds, IC50 results are on record in ChEMBL document CHEMBL4616594, “Virtual screening identification and chemical optimization of substituted 2-arylbenzimidazoles as new non-zinc-binding MMP-2 inhibitors” (Bioorg Med Chem, 2020).

Assay [1] concerns the target Matrix metalloproteinase-9 (Homo sapiens, UniProt P14780). Nature of the assay: Inhibition of recombinant human MMP9 catalytic domain (Phe107 to Pro449 residues) expressed in Escherichia coli cells using Mca-Pro-Leu-Gly-Leu-Dpa-Ala-Arg-NH2/TQ3-GABA-Pro-Cha-Abu-Smc-His-Ala-Dab(6'-TAMRA)-Ala-Lys-NH2 as fluorogenic substrate preincubated for 15 mins followed by substrate addition measured after 2 to 4 hrs by fluorometric assay. The method, boiled down: (§1)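 Commercial catalytic domain in Tris·HCl 50 mM pH 7.5, NaCl 150 mM, CaCl₂ 1 mM, ZnCl₂ 1 µM, 0.05% Brij-35, 1% DMSO. Inhibitor was tested at six concentrations (1 nM–100 µM), diluted from 10 mM DMSO stocks, and pre-incubated with enzyme for 15 min at room temperature. OmniMMP substrate (2.5 µM final) or OmniMMP RED substrate (1 µM final) was then added and incubated 2–4 h at 37°C. Fluorescence read at ex 340/em 405 or ex 545/em 572. Percent inhibition calculated versus no-inhibitor wells. Run in triplicate; IC50 given as mean ± SEM of ≥2 independent experiments.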

The target in assay [2] is 72 kDa type IV collagenase (Homo sapiens, UniProt P08253). Briefly: Inhibition of recombinant human MMP2 catalytic domain (Tyr110 to Asp452 residues) expressed in yeast cells using Mca-Pro-Leu-Gly-Leu-Dpa-Ala-Arg-NH2/TQ3-GABA-Pro-Cha-Abu-Smc-His-Ala-Dab(6'-TAMRA)-Ala-Lys-NH2 as fluorogenic substrate preincubated for 15 mins followed by substrate addition measured after 2 to 4 hrs by fluorometric analysis. It counts as biochemical. An outline of the steps: as §1
72 kDa type IV collagenase, sequence (P08253 whole entry, the tested form may be a part): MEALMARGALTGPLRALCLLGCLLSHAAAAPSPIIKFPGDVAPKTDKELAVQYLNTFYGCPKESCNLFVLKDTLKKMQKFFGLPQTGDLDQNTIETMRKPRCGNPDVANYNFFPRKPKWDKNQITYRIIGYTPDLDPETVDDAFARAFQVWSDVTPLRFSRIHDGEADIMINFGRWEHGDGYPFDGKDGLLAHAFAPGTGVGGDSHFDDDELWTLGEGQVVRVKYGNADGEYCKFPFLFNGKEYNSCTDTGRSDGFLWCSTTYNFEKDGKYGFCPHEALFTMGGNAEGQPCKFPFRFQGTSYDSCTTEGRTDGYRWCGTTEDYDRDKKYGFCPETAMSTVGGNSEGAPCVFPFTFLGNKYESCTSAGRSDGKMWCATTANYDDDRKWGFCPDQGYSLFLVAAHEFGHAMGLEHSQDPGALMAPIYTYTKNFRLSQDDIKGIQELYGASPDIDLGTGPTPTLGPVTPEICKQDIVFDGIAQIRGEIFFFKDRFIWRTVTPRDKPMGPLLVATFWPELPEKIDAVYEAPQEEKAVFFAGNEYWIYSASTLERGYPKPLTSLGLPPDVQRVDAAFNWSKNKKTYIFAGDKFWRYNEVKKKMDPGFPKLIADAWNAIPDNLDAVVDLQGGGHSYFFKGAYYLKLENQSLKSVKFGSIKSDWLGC

The target of another assay is Collagenase 3 (Homo sapiens, UniProt P45452). Nature of the assay: Inhibition of recombinant human MMP13 catalytic domain (Tyr104 to Asn274 residues) expressed in Escherichia coli cells using Mca-Pro-Leu-Gly-Leu-Dpa-Ala-Arg-NH2/TQ3-GABA-Pro-Cha-Abu-Smc-His-Ala-Dab(6'-TAMRA)-Ala-Lys-NH2 as fluorogenic substrate preincubated for 15 mins followed by substrate addition measured after 2 to 4 hrs by fluorometric assay.

The next assay addresses Neutrophil collagenase (Homo sapiens, UniProt P22894). Briefly: Inhibition of recombinant human MMP8 catalytic domain (Phe99 to Gln269 residues) expressed in Escherichia coli cells using Mca-Pro-Leu-Gly-Leu-Dpa-Ala-Arg-NH2/TQ3-GABA-Pro-Cha-Abu-Smc-His-Ala-Dab(6'-TAMRA)-Ala-Lys-NH2 as fluorogenic substrate preincubated for 15 mins followed by substrate addition measured after 2 to 4 hrs by fluorometric assay. The method, boiled down:
as §1

Neutrophil collagenase, sequence (P22894 whole entry, the tested form may be a part): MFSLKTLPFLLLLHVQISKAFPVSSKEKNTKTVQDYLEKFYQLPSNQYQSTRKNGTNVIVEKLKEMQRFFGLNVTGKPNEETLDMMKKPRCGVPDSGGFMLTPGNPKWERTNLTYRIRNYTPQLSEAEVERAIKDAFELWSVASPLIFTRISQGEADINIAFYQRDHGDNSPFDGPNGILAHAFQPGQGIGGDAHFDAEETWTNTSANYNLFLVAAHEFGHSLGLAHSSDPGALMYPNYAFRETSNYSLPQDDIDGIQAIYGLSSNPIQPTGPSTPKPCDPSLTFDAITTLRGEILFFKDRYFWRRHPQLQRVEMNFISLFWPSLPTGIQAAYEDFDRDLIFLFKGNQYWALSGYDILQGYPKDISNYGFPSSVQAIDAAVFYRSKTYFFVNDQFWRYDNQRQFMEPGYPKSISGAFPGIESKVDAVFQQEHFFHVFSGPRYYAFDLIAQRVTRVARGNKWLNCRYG
Matrix metalloproteinase-9, sequence (P14780 whole entry, the tested form may be a part): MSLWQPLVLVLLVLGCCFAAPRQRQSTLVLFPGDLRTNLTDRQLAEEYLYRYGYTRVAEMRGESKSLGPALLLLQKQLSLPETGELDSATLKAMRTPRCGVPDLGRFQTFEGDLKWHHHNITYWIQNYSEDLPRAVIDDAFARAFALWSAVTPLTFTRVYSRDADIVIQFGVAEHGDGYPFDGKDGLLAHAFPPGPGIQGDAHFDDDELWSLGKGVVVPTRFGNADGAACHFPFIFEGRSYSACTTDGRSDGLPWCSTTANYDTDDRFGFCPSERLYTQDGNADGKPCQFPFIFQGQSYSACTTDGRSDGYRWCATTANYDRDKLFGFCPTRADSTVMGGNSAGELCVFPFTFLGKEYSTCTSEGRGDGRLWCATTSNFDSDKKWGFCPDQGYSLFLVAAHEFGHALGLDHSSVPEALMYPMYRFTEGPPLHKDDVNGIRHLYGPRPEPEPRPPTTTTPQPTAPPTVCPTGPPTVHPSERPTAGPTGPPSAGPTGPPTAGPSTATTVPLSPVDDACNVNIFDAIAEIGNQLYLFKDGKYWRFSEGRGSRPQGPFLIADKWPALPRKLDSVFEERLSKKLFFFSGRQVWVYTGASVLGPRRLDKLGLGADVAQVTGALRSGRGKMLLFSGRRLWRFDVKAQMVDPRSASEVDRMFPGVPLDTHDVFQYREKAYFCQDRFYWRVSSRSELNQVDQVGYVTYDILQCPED

Usually IC50 stands for the concentration that inhibits the measured activity by half. As to `O=[N+]([O-])c1ccc(-c2nc3cc([N+](=O)[O-])ccc3[nH]2)cc1`, the IC50 in assay [1] amounted to 23.3 µM; in assay [2], 4.2 µM; at Collagenase 3 it was 12 µM; on Neutrophil collagenase, 25 µM.

For the compound `O=C(Nc1cccc(-c2nc3ccccc3[nH]2)c1)c1ccccc1`, the IC50 is 57 µM in assay [1], 11.9 µM in assay [2], 35 µM on Collagenase 3 and 46 µM at Neutrophil collagenase.

For `O=C(CCc1ccccc1)Nc1cccc(-c2nc3ccccc3[nH]2)c1`, the IC50 in assay [1] is 68 µM; in assay [2] it was 87 µM; on Collagenase 3, more than 100 µM; on Neutrophil collagenase, 41.9 µM.

Consider `Cc1ccc2nc(-c3ccc([N+](=O)[O-])cc3)[nH]c2c1`, for which the IC50 was 22 µM in assay [1], 6.5 µM in assay [2], 6.1 µM at Collagenase 3 and 23 µM on Neutrophil collagenase.

As to `Cc1ccc2oc(-c3ccc([N+](=O)[O-])cc3)nc2c1`, the IC50 turned out to be 14.9 µM in assay [1], 9.7 µM in assay [2], 8.8 µM at Collagenase 3 and 16.4 µM on Neutrophil collagenase.

In the case of `O=C(CCCc1ccccc1)Nc1ccc(-c2nc3ccc(Br)cc3[nH]2)cc1`, the IC50 is 58 µM in assay [1], 31 µM in assay [2], 22.2 µM on Collagenase 3 and 67 µM at Neutrophil collagenase.

For `Nc1ccc(-c2nc3ccc(Br)cc3[nH]2)cc1`, the IC50 in assay [1] is 21.7 µM; in assay [2], 10 µM; on Collagenase 3, 21 µM; at Neutrophil collagenase, 26 µM.

`Nc1ccc(-c2nc3ccccc3s2)cc1`: the IC50 in assay [1] was 79 µM; in assay [2], more than 100 µM; on Collagenase 3, more than 100 µM; on Neutrophil collagenase, 88 µM.

Take `O=C(Nc1ccc(-c2nc3ccccc3s2)cc1)c1ccccc1`: the IC50 in assay [1] stood at 42 µM; in assay [2] it was 16.4 µM; at Collagenase 3, 21 µM; at Neutrophil collagenase, 38 µM.

Regarding `Cc1ccc2nc(-c3ccc(NC(=O)c4cccc([N+](=O)[O-])c4)cc3)[nH]c2c1`, the IC50 came out at 14.5 µM in assay [1], 3.9 µM in assay [2], 2.2 µM on Collagenase 3 and 20.9 µM at Neutrophil collagenase.

For the compound `Cc1ccc2nc(-c3cccc(NC(=O)CN(C)Cc4ccccn4)c3)[nH]c2c1`, the IC50 in assay [1] is more than 100 µM; in assay [2], 72 µM; on Collagenase 3, 93 µM; at Neutrophil collagenase, more than 100 µM.

In the case of `O=C(CCc1ccccc1)Nc1cccc(-c2nc3ccc(Br)cc3[nH]2)c1`, the IC50 in assay [1] stood at 14.5 µM; in assay [2], 16 µM; on Collagenase 3 it was 73 µM; on Neutrophil collagenase it was 12.5 µM.

For the compound `O=C(CCCc1ccccc1)Nc1cccc(-c2nc3ccccc3[nH]2)c1`, the IC50 was found to be 43 µM in assay [1], 47 µM in assay [2], 81.2 µM on Collagenase 3 and 34.6 µM at Neutrophil collagenase.

With `O=C(Nc1ccc(-c2nc3ccc(Br)cc3[nH]2)cc1)c1ccc([N+](=O)[O-])cc1`, the IC50 was found to be 6.4 µM in assay [1], 3.1 µM in assay [2], 3.9 µM at Collagenase 3 and 7.9 µM on Neutrophil collagenase.

With `O=C(Nc1ccc(-c2nc3ccccc3[nH]2)cc1)c1ccc(Br)cc1`, the IC50 in assay [1] is 41 µM; in assay [2] it was 9.4 µM; on Collagenase 3, 10.9 µM; at Neutrophil collagenase it was 55 µM.

On to `Cc1ccc2nc(-c3ccc(NC(=O)c4ccc([N+](=O)[O-])cc4)cc3)[nH]c2c1`, for which the IC50 came out at 10.7 µM in assay [1], 3.3 µM in assay [2], 1.8 µM at Collagenase 3 and 25.5 µM on Neutrophil collagenase.

Consider `O=C(CCc1ccccc1)Nc1ccc(-c2nc3ccccc3[nH]2)cc1`, for which the IC50 was 29 µM in assay [1], 19 µM in assay [2], 15.2 µM at Collagenase 3 and 64 µM on Neutrophil collagenase.

Consider `Cc1ccc2nc(-c3cccc([N+](=O)[O-])c3)[nH]c2c1`, for which the IC50 in assay [1] was 36.6 µM; in assay [2], 14 µM; at Collagenase 3, 15.5 µM; on Neutrophil collagenase, 27 µM.

On to `O=[N+]([O-])c1ccc(-c2nc3ccc(Br)cc3[nH]2)cc1`, for which the IC50 was found to be 10 µM in assay [1], 8.8 µM in assay [2], 10.5 µM at Collagenase 3 and 10 µM on Neutrophil collagenase.

As to `O=C(O)c1ccc(-c2nc3ccc(Br)cc3[nH]2)cc1`, the IC50 in assay [1] worked out at 27 µM; in assay [2], 31.5 µM; on Collagenase 3, 43 µM; on Neutrophil collagenase, 35 µM.

As for `O=C(Nc1nc2ccccc2s1)c1ccc([N+](=O)[O-])cc1`, the IC50 (in assay [1]; in assay [2]; on Collagenase 3; at Neutrophil collagenase) was more than 100 µM each time.

Take `O=[N+]([O-])c1ccc(-c2nc3ccccc3o2)cc1`: the IC50 came to 36 µM in assay [1], 5.8 µM in assay [2], 7.3 µM at Collagenase 3 and 46 µM on Neutrophil collagenase.

With `Cc1ccc2nc(-c3cccc(C(=O)NCCc4ccccc4)c3)[nH]c2c1`, the IC50 was 37.7 µM in assay [1], 45 µM in assay [2], more than 100 µM at Collagenase 3 and 40 µM at Neutrophil collagenase.

As for `O=S(=O)(Nc1cccc(-c2nc3ccccc3[nH]2)c1)c1ccccc1`, the IC50 stood at 36 µM in assay [1], 65.4 µM in assay [2], 94 µM at Collagenase 3 and 43.2 µM at Neutrophil collagenase.

For `O=[N+]([O-])c1ccc(-c2nc3ccccc3s2)cc1`, the IC50 turned out to be 11.5 µM in assay [1], 6.5 µM in assay [2], 7.5 µM on Collagenase 3 and 10.5 µM on Neutrophil collagenase.

In the case of `Cc1ccc2nc(-c3ccc([N+](=O)[O-])cc3)oc2c1`, the IC50 came to 18 µM in assay [1], 9 µM in assay [2], 9.4 µM at Collagenase 3 and 29 µM at Neutrophil collagenase.

In the case of `Cc1ccc2nc(-c3ccc(NC(=O)CCc4ccccc4)cc3)[nH]c2c1`, the IC50 in assay [1] was 60 µM; in assay [2], 25.3 µM; on Collagenase 3, 17.9 µM; at Neutrophil collagenase, 77 µM.

For the compound `Cc1ccc2nc(-c3ccc(NC(=O)c4ccccc4)cc3)[nH]c2c1`, the IC50 in assay [1] was determined as 28.4 µM; in assay [2] it was 8.6 µM; on Collagenase 3 it was 6.5 µM; at Neutrophil collagenase, 45.3 µM.

Consider `Cc1cccc2nc(-c3cccc(NC(=O)CCc4ccccc4)c3)[nH]c12`, for which the IC50 in assay [1] is 60 µM; in assay [2], 64 µM; at Collagenase 3, more than 100 µM; on Neutrophil collagenase, 29 µM.

For `O=C(Nc1nc2ccc(Cl)cc2s1)c1ccc([N+](=O)[O-])cc1`, the IC50 in assay [1] was more than 100 µM; in assay [2], more than 100 µM; on Collagenase 3, 20 µM; at Neutrophil collagenase, more than 100 µM.

With `O=[N+]([O-])c1ccc(-c2nc3ccccc3[nH]2)o1`, the IC50 in assay [1] stood at 32 µM; in assay [2], 31 µM; on Collagenase 3, 33 µM; on Neutrophil collagenase, 27 µM.

As to `O=[N+]([O-])c1ccc(-c2nc3ccccc3[nH]2)cc1`, the IC50 in assay [1] is 56.5 µM; in assay [2], 82 µM; at Collagenase 3, more than 100 µM; on Neutrophil collagenase, 64 µM.

`Cc1cccc2nc(-c3cccc(NC(=O)CCCc4ccccc4)c3)[nH]c12`: the IC50 in assay [1] turned out to be 38.6 µM; in assay [2] it was 60 µM; on Collagenase 3, 91 µM; at Neutrophil collagenase, 40.9 µM.

For `Brc1ccc2nc(-c3ccccc3)[nH]c2c1`, the IC50 (in assay [1]; in assay [2]; on Collagenase 3; at Neutrophil collagenase) was more than 100 µM throughout.
